Assay type: in vivo, human
Method in brief: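 Tablets co-formulated with SNAC, 3 mg on Days 1–5 then 7 mg on Days 6–10. Reference arm: ≥6 h overnight fast, 8 am dose, 30-min post-dose fast. Other arms: ~760 kcal meal, then 2/4/6 h fast, 8 pm dose, 30-min or overnight post-dose fast. Plasma sampled 10 min–24 h after 10th dose and measured by validated LC-MS/MS. AUC0–24h by linear trapezoidal method; log values back-transformed to geometric-mean ratios with 95% CI.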

[1] = 2 h–30 min, 4 h–30 min and 6 h–30 min arms vs night–30 min, p < 0.0001

- AUC0–24h Day 10 estimated treatment ratio range [1]: 0.12–0.43
- Cmax Day 10 estimated treatment ratio range [1]: 0.12–0.44
- reduction of exposure to semaglutide compared with reference arm (night–30 min) (all alternative treatment arms, even 6 h–30 min): more than 50%
- median Tmax on Day 10, range across treatment arms (all five treatment arms): 48 to 60 min
SMILES: CC[C@H](C)[C@H](NC(=O)[C@H](Cc1ccccc1)NC(=O)[C@H](CCC(=O)O)NC(=O)[C@H](CCCCNC(=O)COCCOCCNC(=O)COCCOCCNC(=O)CC[C@H](NC(=O)CCCCCCCCCCCCCCCCC(=O)O)C(=O)O)NC(=O)[C@H](C)NC(=O)[C@H](C)NC(=O)[C@H](CCC(N)=O)NC(=O)CNC(=O)[C@H](CCC(=O)O)NC(=O)[C@H](CC(C)C)NC(=O)[C@H](Cc1ccc(O)cc1)NC(=O)[C@H](CO)NC(=O)[C@H](CO)NC(=O)[C@@H](NC(=O)[C@H](CC(=O)O)NC(=O)[C@H](CO)NC(=O)[C@@H](NC(=O)[C@H](Cc1ccccc1)NC(=O)[C@@H](NC(=O)CNC(=O)[C@H](CCC(=O)O)NC(=O)C(C)(C)NC(=O)[C@@H](N)Cc1cnc[nH]1)[C@@H](C)O)[C@@H](C)O)C(C)C)C(=O)N[C@@H](C)C(=O)N[C@@H](Cc1c[nH]c2ccccc12)C(=O)N[C@@H](CC(C)C)C(=O)N[C@H](C(=O)N[C@@H](CCCNC(=N)N)C(=O)NCC(=O)N[C@@H](CCCNC(=N)N)C(=O)NCC(=O)O)C(C)C [oral semaglutide, semaglutide]

— article PMC10023024 (Clinical Pharmacokinetics, 2023)
